Assay [1] has as its target Maternal embryonic leucine zipper kinase (Homo sapiens) (UniProt Q14680). Nature of the assay: Inhibition of MELK assessed as residual enzyme activity at 10 uM relative to untreated control. In short, it runs like this:
(§1)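 Assayed with [γ-33P]ATP at 50 µM and 10 mM Mg acetate in 50 mM Tris/HCl pH 7.5, 0.1 mM EGTA, 0.1% 2-mercaptoethanol, 30 min, 21 °C. Phosphoric acid stop, P81 filter capture. ERK2 and Lck are mouse; AMPK is rat. 10 µM compound; % activity remaining relative to control without inhibitor, duplicates.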

The target of assay [2] is Mitogen-activated protein kinase 14 (Homo sapiens) (UniProt Q16539). The assay can be described thus: Inhibition of p38alpha assessed as residual enzyme activity at 10 uM relative to untreated control. In short, it runs like this: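 p38γ and p38δ MAPK run at 5 µM [γ-33P]ATP, and p38α at 50 µM, each with 10 mM Mg acetate. Buffer 50 mM Tris/HCl pH 7.5, 0.1 mM EGTA, 0.1% 2-mercaptoethanol. 10 µM compound, 30 min at 21 °C. P81 filter capture. Residual activity relative to control, duplicates.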

The target of assay [3] is Proto-oncogene tyrosine-protein kinase Src (Homo sapiens) (UniProt P12931). Nature of the assay: Inhibition of Src assessed as residual enzyme activity at 10 uM relative to untreated control.
The subject of assay [4] is Lck (Mus musculus). Nature of the assay: Inhibition of Lck assessed as residual enzyme activity at 10 uM relative to untreated control.
The target of assay [5] is Mitogen-activated protein kinase 3 (Homo sapiens) (UniProt P27361). Nature of the assay: Inhibition of ERK1 assessed as residual enzyme activity at 10 uM relative to untreated control. In short, it runs like this: (§2)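 Radiometric filter-binding assay at 21 °C for 30 min. Mix: 50 mM Tris/HCl pH 7.5, 0.1 mM EGTA, 0.1% 2-mercaptoethanol, 10 mM Mg acetate and [γ-33P]ATP (800 cpm/pmol) at 5 µM. Stopped with orthophosphoric acid and spotted on P81. Compound at 10 µM; activity given as % remaining versus no-inhibitor control, duplicates. Kinases human full-length unless noted.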

In assay [6] the target is Glycogen synthase kinase-3 beta (Homo sapiens) (UniProt P49841). Nature of the assay: Inhibition of GSK3-beta assessed as residual enzyme activity at 10 uM relative to untreated control. Put shortly:
as §2

The target in assay [7] is T1, Serine/threonine-protein kinase D1 (Homo sapiens) (UniProt Q15139).
T1 sequence (whole entry): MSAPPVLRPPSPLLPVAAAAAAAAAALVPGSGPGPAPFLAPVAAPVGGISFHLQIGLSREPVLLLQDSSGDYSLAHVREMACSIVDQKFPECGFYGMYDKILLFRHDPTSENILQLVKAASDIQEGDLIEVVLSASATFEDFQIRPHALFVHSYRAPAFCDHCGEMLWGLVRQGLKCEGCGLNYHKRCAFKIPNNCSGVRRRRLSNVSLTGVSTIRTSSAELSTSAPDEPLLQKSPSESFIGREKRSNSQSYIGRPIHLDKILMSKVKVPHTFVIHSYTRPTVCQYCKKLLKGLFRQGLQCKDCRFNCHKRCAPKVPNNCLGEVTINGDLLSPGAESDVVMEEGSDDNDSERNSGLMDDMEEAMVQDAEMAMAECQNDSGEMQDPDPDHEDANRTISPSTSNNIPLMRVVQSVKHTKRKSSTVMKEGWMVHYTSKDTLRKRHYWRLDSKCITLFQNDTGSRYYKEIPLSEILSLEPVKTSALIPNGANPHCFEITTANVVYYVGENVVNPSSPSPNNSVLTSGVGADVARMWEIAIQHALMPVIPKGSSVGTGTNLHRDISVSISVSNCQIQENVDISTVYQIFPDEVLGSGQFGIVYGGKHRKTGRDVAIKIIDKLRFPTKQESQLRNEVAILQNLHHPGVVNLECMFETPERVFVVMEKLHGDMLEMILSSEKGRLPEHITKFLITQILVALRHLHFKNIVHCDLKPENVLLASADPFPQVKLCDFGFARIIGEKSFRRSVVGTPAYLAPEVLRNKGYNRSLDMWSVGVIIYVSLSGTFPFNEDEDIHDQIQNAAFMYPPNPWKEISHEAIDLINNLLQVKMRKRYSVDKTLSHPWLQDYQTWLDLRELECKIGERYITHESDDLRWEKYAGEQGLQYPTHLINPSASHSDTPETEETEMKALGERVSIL
Nature of the assay: Inhibition of PKD1 assessed as residual enzyme activity at 10 uM relative to untreated control.

In assay [8] the target is RAC-beta serine/threonine-protein kinase (Homo sapiens) (UniProt P31751). The assay can be described thus: Inhibition of PKBbeta assessed as residual enzyme activity at 10 uM relative to untreated control. In short, it runs like this: as §1
Assay [9] concerns the target MAP/microtubule affinity-regulating kinase 3 (Homo sapiens) (UniProt P27448). The assay can be described thus: Inhibition of MARK3 assessed as residual enzyme activity at 10 uM relative to untreated control. Put shortly: as §2
A short description of assay [10]: Inhibition of AMPK assessed as residual enzyme activity at 10 uM relative to untreated control. Put shortly:
as §1

Assay [11] deals with Myosin light chain kinase, smooth muscle (Homo sapiens) (UniProt Q15746). The assay can be described thus: Inhibition of smMLCK assessed as residual enzyme activity at 10 uM relative to untreated control.
Assay [12] concerns the target T2, 3-phosphoinositide-dependent protein kinase 1 (Homo sapiens) (UniProt O15530).
T2 sequence (whole entry): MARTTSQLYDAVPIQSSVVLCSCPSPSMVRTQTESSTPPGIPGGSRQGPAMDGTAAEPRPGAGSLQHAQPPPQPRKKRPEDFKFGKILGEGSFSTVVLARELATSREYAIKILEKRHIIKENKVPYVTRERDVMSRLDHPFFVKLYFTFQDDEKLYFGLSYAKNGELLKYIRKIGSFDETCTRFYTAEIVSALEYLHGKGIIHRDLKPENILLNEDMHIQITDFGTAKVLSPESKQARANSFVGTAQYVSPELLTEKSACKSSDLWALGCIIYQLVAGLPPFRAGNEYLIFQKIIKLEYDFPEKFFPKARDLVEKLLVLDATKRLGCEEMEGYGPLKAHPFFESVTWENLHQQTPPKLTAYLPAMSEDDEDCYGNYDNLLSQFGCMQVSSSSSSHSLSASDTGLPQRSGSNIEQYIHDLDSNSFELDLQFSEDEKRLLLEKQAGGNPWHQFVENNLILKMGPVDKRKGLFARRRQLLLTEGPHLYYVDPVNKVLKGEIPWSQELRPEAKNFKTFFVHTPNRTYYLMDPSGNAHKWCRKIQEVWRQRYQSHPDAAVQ
Nature of the assay: Inhibition of PDK1 assessed as residual enzyme activity at 10 uM relative to untreated control. In short, it runs like this: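 Kinases of human origin, except CK1δ, which is rat. Run in 50 mM Tris/HCl pH 7.5, 0.1 mM EGTA, 0.1% 2-mercaptoethanol and 10 mM Mg acetate, with [γ-33P]ATP at 20 µM, 30 min at 21 °C. Acid-stopped and captured on P81 filters. Compound tested at 10 µM; residual % of uninhibited control, duplicate determinations.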

Assay [13] concerns MKK1 (Oryctolagus cuniculus). The assay can be described thus: Inhibition of MKK1 assessed as residual enzyme activity at 10 uM relative to untreated control.

Maternal embryonic leucine zipper kinase (Homo sapiens), sequence (Q14680 whole entry, looked up): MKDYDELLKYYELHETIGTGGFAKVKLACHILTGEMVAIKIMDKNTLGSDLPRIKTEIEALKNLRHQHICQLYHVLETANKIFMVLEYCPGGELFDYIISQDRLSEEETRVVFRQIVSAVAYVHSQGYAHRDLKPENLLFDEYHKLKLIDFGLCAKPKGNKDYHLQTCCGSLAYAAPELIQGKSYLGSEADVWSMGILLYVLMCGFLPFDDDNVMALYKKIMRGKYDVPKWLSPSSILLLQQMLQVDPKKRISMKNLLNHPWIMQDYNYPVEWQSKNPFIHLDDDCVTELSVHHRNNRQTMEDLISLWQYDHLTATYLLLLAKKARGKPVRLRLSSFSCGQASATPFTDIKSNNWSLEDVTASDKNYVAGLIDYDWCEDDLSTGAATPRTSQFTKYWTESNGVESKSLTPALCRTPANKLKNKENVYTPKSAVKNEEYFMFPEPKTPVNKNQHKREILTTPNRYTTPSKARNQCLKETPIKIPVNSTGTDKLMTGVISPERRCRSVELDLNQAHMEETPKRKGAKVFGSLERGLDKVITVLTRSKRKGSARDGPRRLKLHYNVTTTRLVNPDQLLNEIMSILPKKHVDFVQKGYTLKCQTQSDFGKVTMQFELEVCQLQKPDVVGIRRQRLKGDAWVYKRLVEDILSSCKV
MAP/microtubule affinity-regulating kinase 3 (Homo sapiens), sequence (P27448 whole entry, looked up): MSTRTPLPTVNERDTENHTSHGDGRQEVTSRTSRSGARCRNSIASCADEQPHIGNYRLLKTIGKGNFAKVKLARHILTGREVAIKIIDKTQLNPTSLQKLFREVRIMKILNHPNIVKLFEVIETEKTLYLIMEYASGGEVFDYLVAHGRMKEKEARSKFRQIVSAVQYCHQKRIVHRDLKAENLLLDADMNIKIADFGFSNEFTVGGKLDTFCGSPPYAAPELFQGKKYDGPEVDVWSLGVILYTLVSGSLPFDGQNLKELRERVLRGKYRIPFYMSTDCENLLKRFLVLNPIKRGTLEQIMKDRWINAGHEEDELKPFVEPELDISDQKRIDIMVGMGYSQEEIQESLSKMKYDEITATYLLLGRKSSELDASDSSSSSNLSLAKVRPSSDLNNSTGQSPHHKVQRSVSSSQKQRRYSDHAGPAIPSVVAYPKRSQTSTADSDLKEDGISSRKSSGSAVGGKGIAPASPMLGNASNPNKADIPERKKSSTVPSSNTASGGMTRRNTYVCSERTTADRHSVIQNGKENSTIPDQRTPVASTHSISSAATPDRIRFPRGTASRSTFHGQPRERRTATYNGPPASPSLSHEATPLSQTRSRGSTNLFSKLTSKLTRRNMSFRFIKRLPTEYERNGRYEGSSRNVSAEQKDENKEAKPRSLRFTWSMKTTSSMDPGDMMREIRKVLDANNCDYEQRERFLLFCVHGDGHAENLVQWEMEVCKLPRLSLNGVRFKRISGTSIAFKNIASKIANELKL
Mitogen-activated protein kinase 3 (Homo sapiens), sequence (P27361 whole entry): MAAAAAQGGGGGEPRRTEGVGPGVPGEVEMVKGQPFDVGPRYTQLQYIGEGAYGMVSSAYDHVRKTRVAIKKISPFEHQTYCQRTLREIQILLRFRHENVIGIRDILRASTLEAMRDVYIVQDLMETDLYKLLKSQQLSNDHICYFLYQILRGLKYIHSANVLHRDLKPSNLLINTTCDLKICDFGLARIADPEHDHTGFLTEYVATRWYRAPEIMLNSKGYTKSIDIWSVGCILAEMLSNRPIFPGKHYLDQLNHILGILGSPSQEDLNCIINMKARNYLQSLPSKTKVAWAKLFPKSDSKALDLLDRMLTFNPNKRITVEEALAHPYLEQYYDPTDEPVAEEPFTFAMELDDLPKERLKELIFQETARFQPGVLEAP
RAC-beta serine/threonine-protein kinase (Homo sapiens), sequence (P31751 whole entry): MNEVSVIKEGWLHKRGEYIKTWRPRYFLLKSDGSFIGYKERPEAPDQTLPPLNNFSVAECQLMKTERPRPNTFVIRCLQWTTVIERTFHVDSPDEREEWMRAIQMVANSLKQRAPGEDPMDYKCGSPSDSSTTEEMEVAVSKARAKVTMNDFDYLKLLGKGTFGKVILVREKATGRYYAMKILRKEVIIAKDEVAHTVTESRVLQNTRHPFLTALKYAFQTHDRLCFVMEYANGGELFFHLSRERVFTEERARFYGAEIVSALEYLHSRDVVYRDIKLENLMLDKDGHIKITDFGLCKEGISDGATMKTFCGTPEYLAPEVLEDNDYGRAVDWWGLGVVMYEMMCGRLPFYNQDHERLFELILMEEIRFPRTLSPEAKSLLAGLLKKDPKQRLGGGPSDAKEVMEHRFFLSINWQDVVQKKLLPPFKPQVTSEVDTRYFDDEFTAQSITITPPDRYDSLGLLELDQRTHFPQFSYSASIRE
Myosin light chain kinase, smooth muscle (Homo sapiens), sequence (Q15746 whole entry): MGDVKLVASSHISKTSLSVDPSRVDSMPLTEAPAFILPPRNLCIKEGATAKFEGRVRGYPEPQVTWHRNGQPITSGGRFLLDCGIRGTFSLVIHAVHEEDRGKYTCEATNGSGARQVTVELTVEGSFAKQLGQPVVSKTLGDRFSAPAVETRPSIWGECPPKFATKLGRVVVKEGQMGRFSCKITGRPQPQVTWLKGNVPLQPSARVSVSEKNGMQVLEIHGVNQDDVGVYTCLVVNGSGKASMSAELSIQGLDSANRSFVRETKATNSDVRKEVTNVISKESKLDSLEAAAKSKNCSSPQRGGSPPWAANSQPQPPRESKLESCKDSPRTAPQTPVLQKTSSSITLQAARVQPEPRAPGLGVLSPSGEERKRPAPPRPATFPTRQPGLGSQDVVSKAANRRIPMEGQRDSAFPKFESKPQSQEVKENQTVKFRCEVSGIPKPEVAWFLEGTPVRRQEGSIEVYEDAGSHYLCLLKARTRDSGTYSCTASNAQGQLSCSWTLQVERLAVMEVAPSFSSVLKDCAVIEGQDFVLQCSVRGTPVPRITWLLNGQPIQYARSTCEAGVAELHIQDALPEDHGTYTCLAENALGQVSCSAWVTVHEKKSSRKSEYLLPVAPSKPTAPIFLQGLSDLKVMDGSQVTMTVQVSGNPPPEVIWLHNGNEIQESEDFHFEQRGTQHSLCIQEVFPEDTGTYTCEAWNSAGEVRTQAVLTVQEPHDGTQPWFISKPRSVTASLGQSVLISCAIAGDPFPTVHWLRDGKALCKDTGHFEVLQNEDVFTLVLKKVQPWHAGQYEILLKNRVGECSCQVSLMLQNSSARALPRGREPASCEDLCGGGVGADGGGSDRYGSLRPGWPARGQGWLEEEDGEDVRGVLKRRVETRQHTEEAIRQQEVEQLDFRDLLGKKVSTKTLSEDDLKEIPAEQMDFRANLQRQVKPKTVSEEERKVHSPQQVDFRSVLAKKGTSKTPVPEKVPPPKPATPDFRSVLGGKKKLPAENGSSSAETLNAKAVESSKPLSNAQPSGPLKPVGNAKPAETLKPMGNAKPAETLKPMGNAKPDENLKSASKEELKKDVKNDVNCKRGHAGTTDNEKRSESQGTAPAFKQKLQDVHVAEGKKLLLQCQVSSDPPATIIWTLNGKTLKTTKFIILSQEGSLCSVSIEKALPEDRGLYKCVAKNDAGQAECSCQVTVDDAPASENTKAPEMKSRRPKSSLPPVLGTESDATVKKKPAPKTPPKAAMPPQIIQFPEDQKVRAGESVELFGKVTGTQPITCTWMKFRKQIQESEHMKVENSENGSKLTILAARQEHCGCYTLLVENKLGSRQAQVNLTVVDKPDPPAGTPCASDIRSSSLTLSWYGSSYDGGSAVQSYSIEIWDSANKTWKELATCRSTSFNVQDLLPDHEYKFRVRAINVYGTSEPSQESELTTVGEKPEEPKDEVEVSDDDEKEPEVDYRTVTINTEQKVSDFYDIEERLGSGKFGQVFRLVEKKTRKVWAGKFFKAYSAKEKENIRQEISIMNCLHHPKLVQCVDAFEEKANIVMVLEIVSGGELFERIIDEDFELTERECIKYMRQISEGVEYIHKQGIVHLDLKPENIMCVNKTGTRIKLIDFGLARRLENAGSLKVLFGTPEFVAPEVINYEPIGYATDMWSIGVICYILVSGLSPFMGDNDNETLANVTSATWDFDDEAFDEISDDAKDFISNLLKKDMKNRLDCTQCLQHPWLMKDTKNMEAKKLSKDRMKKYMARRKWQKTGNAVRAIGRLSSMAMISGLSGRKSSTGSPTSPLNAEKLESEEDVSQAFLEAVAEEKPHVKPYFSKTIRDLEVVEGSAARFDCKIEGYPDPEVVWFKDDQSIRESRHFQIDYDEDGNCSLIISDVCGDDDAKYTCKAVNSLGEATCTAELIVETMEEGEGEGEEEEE
Mitogen-activated protein kinase 14 (Homo sapiens), sequence (Q16539 whole entry): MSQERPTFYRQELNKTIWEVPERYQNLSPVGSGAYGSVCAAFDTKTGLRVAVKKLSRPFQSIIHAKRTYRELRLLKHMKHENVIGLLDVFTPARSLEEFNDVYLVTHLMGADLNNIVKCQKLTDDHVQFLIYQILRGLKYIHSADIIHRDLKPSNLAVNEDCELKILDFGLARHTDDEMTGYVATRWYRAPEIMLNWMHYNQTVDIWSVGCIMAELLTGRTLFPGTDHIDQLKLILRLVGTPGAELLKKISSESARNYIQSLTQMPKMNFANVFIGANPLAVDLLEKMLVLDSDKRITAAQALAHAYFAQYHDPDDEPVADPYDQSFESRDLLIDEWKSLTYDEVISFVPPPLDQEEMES
Glycogen synthase kinase-3 beta (Homo sapiens), sequence (P49841 whole entry, looked up): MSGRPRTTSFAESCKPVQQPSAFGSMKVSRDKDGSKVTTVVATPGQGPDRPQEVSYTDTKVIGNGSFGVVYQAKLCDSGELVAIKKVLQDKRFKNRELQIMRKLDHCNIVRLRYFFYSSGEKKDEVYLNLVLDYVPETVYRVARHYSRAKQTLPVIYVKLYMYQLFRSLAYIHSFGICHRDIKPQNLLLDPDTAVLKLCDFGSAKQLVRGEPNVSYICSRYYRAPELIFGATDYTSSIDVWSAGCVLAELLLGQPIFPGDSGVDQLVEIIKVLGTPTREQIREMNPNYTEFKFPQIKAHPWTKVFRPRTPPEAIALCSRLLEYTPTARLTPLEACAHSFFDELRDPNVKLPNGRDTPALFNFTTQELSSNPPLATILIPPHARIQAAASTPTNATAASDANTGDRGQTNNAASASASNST

As to `c1ccc2c(c1)[nH]c1c3cc[nH]c3ccc21`, the Activity was found to be 82% in assay [1]; 115% in assay [2]; 102% in assay [3]; 81% in assay [4]; 97% in [5]; 102% in assay [6]. Also, the Activity in assay [7] was found to be 71%; in assay [8], 107%; in [9] it was 94%; in assay [10] it was 79%; in assay [11], 82%; in assay [12], 82%. In addition, in assay [13], the Activity was determined as 75%.

With `O=Cc1c[nH]c2ccc3c4ccccc4[nH]c3c12`, the Activity in assay [1] came to 89%; in [2] it was 108%; in assay [3], 99%; in assay [4] it was 114%; in assay [5], 95%; in [6], 96%. In addition, the Activity was 87% in [7]; 107% in assay [8]; 105% in assay [9]; 85% in assay [10]; 91% in [11]; 85% in [12]. Moreover, the Activity in assay [13] amounted to 104%.

With `c1ccc2c(c1)[nH]c1c2ccc2cc[nH]c21`, the Activity in assay [1] turned out to be 93%; in assay [2] it was 108%; in [3], 98%; in assay [4], 88%; in assay [5], 108%; in assay [6], 111%. The Activity in assay [7] came out at 83%; in [8], 107%; in [9], 116%; in [10], 80%; in [11] it was 86%; in assay [12], 86%. Also, the Activity in [13] was determined as 87%.

In the case of `O=Cc1c[nH]c2c1ccc1c3ccccc3[nH]c12`, the Activity came out at 61% in [1]; 102% in [2]; 85% in [3]; 87% in [5]; 88% in [6]; 28% in assay [7]. Also, the Activity in [8] was 98%; in assay [9], 88%; in [10] it was 59%; in assay [11] it was 60%.

For the origin of these results see ChEMBL document CHEMBL1154186, “Synthesis, kinase inhibitory potencies, and in vitro antiproliferative evaluation of new Pim kinase inhibitors” (J Med Chem, 2009).
